Compound activity (PubChem)
HIF act = HIF pathway transcriptional activation. U2OS HRE-luciferase reporter, luminescence; normalized: DMSO 0%, desferrioxamine 100%. activation, % at 7.5 µM (by protocol). 300,000 tested, 0.32% active;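 active = mean activation of at least 10% of the iron chelator positive control signal, with at least half of replicates also reaching 10%; inconclusive = mean and replicate majority disagree about reaching 10%; inactive = mean and most replicates under 10%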
Calb FLC = C. albicans growth modulation with fluconazole; C. albicans CaCi-2 (fluconazole-resistant clinical isolate) + fluconazole, Alamar Blue growth, 48 h; growth inhibition, % (no concentration beside the values); 300,000 tested, 0.57% active; AID 1979;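 active = growth inhibition above about 58% in most replicates, limit read from the data, passing the limit was not always enough; inconclusive = exactly half the replicates above a set limit; inactive = most replicates below a set limit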;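 also: all wells also contain fluconazole at 8 µg/ml as a sub-toxic cotreatment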
T cruzi inh = blocks replication of Trypanosoma cruzi; T. cruzi beta-gal in NIH3T3, luminescence, 90 h; 300,000 tested, 1.4% active; inhibition, % (test concentration not listed);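 active = mean inhibition across valid replicates above about 55%, limit read from the data; inconclusive = mean below that limit but half or more replicates reach it; inactive = mean below it, under half of replicates reach it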;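 also: signal also drops with host cell toxicity which is not excluded here; higher percent means less beta-gal luminescence so fewer parasites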
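Assay system: NIH/3T3 fibroblasts plus reporter T. cruzi. Amount: NIH/3T3 cells, 5,000 per well. Buffer or medium: DMEM, 2% fetal bovine serum. Doses: compound pinned at 50 nL/well, DMSO. Schedule: ≥90 h infection period, 3 h prior cell attachment. Signal: luminescent β-galactosidase signal after 60 min lysis. Read-out: parasite load inhibition, %.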
HSF1 inh = HSF1 inhibition; NIH3T3-HGL HSE-luciferase, MG132-induced, luminescence 8 h; hits give low values; activity change, negative = inhibition, % at 7.5 µM (by protocol); 300,000 tested, 0.77% active;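 active = more than half of replicate wells show activity change below -50%, luminescence cut by over half; inconclusive = some wells, but at most half, below -50%; inactive = no replicate well below -50%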;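 also: luciferase reports HSF-1 transcriptional activity via heat shock element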
HSF-1 act = increases HSF-1 driven luciferase reporter signal | 300,000 tested, 1.7% active | activation, % at 9 µM | NIH3T3-HGL HSF-1 luciferase reporter, MG132, 8 h; 100% = twice DMSO control signal;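 active = mean replicate activation of at least 50% with a set share of replicates each reaching 50%; inconclusive = only one of those two conditions met; inactive = mean below 50% and too few replicates reaching it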
Large screens that a line does not name were inactive. Hits are enriched below; roughly 4.4% of the tested compounds scored in any of these assays.

Cc1ccccc1/C=N/NC(=O)c1sccc1C	HSF-1 act 55
CCOC(=O)C(C)(C)N(Cc1ccc(Cl)cc1)S(=O)(=O)c1ccc(Cl)c([N+](=O)[O-])c1	HSF-1 act 66.4
O=S(=O)(Cc1nc2ccccc2s1)c1ccccc1	HSF-1 act 59 (no result: T cruzi inh)
c1ccc(CSc2cc3ccccc3[nH]2)cc1	none
CCOC(=O)c1c(C)[nH]c(C(=O)Nc2ccc(C)c(Cl)c2)c1C	HSF-1 act 63
Cc1ccc(S(=O)(=O)Nc2cccc(C(=O)NCCCn3ccnc3)c2)cc1F	none
Cc1cc(NC(=O)c2cc([N+](=O)[O-])cc([N+](=O)[O-])c2C)no1	none
CCC(=O)N1CCN(c2ccc(Cl)cc2NC(=O)c2ccc([N+](=O)[O-])o2)CC1	none
NC(=S)n1[nH]c(-c2ccc([N+](=O)[O-])cc2)c(N=Nc2cccc([N+](=O)[O-])c2)c1=O	Calb FLC 100
c1ccc2cc(OCCCn3ccnc3)ccc2c1	T cruzi inh 63
COC(=O)c1ccc(NC(=O)C2C3C=CC(C3)C2C(=O)O)cc1 (stereo not given)	HSF1 inh -52
CCOC(=O)N1CCN(c2cc(N3CCN(CC)CC3)c(F)cc2[N+](=O)[O-])CC1C (stereo not given)	T cruzi inh 60.2
CSc1nc(-c2ccco2)nn1C(=O)c1cccs1	none
O=C(Nc1nccs1)C(c1ccccc1)N1CCCC1 (stereo not given)	none
NC(=O)N1CCC2(CC1)NC(=O)N(c1ccccc1)N2	Calb FLC 109
N/C(=N\NC(=O)c1cccs1)c1cc2cc(Cl)ccc2oc1=O	none
Cc1cccc(OCCCC(=O)Nc2ccccc2C(F)(F)F)c1	none
C#CCOCCOCCOCCNc1nc(N2CCN(C(=O)C([C@@H](C)CC)n3cc(C(N)COC(=O)C(F)(F)F)nn3)CC2)nc(N2CCN(C(=O)[C@H](CCCCN)n3cc(C(N)[C@H](C)CC)nn3)CC2)n1 (stereo not given in full)	none
COc1ccc(NC(=O)CN(C)C(=O)c2cccc(S(=O)(=O)Nc3ccc(OC)cc3)c2)cc1	none
COc1ccc(OCC(=O)Nc2ccccc2O)cc1	Calb FLC inconclusive, HSF-1 act 75
CCCC(=O)Nc1cc(C(=O)O)ccc1Sc1ccc(C)cc1	none
Cc1ccc(-c2cc(NC(=O)CCl)n(-c3ccccc3)n2)cc1	HSF-1 act 65
Cc1ccc(N=CC2=C(O)CC(c3ccc(Cl)cc3)CC2=O)cc1 (stereo not given)	none
CCN(CCCC(=O)c1ccc(F)cc1)CCc1ccccc1	T cruzi inh 58
CCOc1ccccc1C(=O)NC1CCNCC1	none
O=C1CS/C(=C\[N+](=O)[O-])N1c1ccccc1	none
O=C(/C=C\c1ccc(-c2cccc([N+](=O)[O-])c2)o1)N1CCOCC1	Calb FLC 97
CSc1nc(NCCOCCO)c2sc3nc(-c4ccco4)c4c(c3c2n1)CCC4	none (no result: T cruzi inh)
O=C(CNC(=O)c1sc2ccccc2c1Cl)NCc1ccccc1	none
O=C(O)COc1ccccc1/C=N/NC(=O)c1ccc2c(c1)OCCO2	HSF1 inh -60
CCOC(=O)c1ccc(N2C(=O)c3n[nH]c(-c4ccco4)c3C2c2ccc([N+](=O)[O-])cc2)cc1 (stereo not given)	none
COc1ccc(C(=O)NCc2nnc(SCC(=O)Nc3cccc(F)c3)o2)cc1	Calb FLC inconclusive
CC(=O)Nc1ccc2c(c1)nc1n2CCN(C(C)c2ccccc2)C1 (stereo not given)	none
O=C1NC2(CCC3(CC2)OCCO3)NN1c1ccc(Cl)cc1	Calb FLC 105.6
CC(C)(C)OC(=O)N1CCC[C@H]1c1nnc(SCC(=O)Nc2ccc(Br)cc2)o1	none
COc1ccc(Cl)cc1NC(=O)NN1CCN(C)CC1	none
O=C(O)c1cnc(-c2ccccc2)nc1Sc1ccccc1Cl	Calb FLC 96
N#C/C(=C\c1ccc(Sc2ccccc2)o1)c1nc2ccccc2[nH]1	T cruzi inh 61
CCCCC(=O)Nc1ncc([N+](=O)[O-])s1	Calb FLC 83 (no result: HIF act, T cruzi inh, HSF1 inh, HSF-1 act)
Cc1sc(NC(=O)c2ccco2)c(C(c2cccnc2)N2CCN(c3ccc(F)cc3)CC2)c1C (stereo not given)	T cruzi inh 57
CCOC(=O)CC(NC(=O)Cc1ccccc1)c1ccccc1Cl (stereo not given)	none
O=C(NC(=S)Nc1cnc2ccccc2c1)c1ccccc1	none
Cc1ccc(-c2cc(C(=O)N/N=C/C(Br)=C/c3ccccc3)n[nH]2)o1	HSF-1 act 121
N/C(Cc1nc(-c2ccc(Br)cc2)cs1)=N\O	Calb FLC 99, HSF-1 act 55
Cc1ccc(C(=O)c2sc3nsc(C)c3c2N)cc1	Calb FLC inconclusive, HSF-1 act 61.3
C=CCNc1nc(-c2cc3ccccc3o2)cs1	none
COc1ccc(Sc2nc(-c3ccccc3)ncc2C(=O)O)cc1	none
O=C(c1nc2ccc(Cl)cn2c1CN1CCC[C@H]1CO)N1CCCCCCC1	none
Nc1nc2nc(-c3cccs3)cc(C(F)(F)F)n2n1	HIF act 24
Cc1cnn(Cc2cccnc2)c1N	none
CCCOc1ccc(NC(N)=O)cc1OCCC	HSF1 inh -68.3
CCOC(=O)C(C)/C(C)=N/NC(=O)CCC(=O)Nc1cc(C)ccc1C (stereo not given)	none
COc1ccc(N2CC(C(=O)Nc3ccncc3)CC2=O)cc1 (stereo not given)	none
CC(C)(C)C(=O)/C(=C\c1ccc([N+](=O)[O-])cc1)n1cncn1	Calb FLC 107, T cruzi inh inconclusive, HSF1 inh inconclusive
CC(=O)c1sc(NC(=O)Cc2c(F)cccc2Cl)nc1C	none
COc1ccc2[nH]c(C(=O)N/N=C/c3ccc(O)cc3O)cc2c1	HIF act 25.1, T cruzi inh inconclusive
Cc1nc(SC(C)C(=O)NCC2CCCO2)c2cc(-c3ccccc3)sc2n1 (stereo not given)	HSF-1 act 71
Fc1cccc(Cl)c1CNc1ccc(N2CCCC2)cc1	T cruzi inh 94
O=C(NC1CCCCC1)C(=S)N1CCOCC1	none
CCOC(=O)c1sc2nccc(N(C)C)c2c1N=CNOCc1ccccc1	none
CCOC(=O)Cn1nc(C)c(NC(=O)c2ccc(Br)o2)c1C	none
CC1=NC(C#N)=C(C#N)NC(C)(C)C1	HIF act 28
CNC(=S)N(CCc1c(C)[nH]c2ccc(C)cc12)Cc1cc(OC)c(OC)c(OC)c1	HSF1 inh -66
CCOC(=O)CC(NC(=O)C1c2ccccc2Oc2ccccc21)c1ccccc1Cl (stereo not given)	HSF-1 act 102
COc1ccc(C2c3[nH]c4ccccc4c3CCN2Cc2cccn2-c2ncccn2)cc1C (stereo not given)	T cruzi inh 79
